# Experimental data published in ChEMBL document CHEMBL1138243, “Design of mechanism-based inhibitors of transthyretin amyloidosis: studies with biphenyl ethers and new structural templates” (J Med Chem, 2007).
# Calls of active or inactive are those of the source. No cut-off for these calls is given here.
# Target: T1, Transthyretin (Homo sapiens, UniProt P02766)
# Experiment: Inhibition of fibril elongation of preformed transthyretin at […] after 72 hrs by turbidity assay
# Assay type: functional
# Settings: not given
row,Compound,Activity
1,COc1cc(CCl)ccc1Oc1ccc(Cl)cc1Cl,Active
2,O=C(O)c1ccc(Oc2ccc(Cl)cc2Cl)c(O)c1,Active
3,COc1cc(C=O)ccc1Oc1ccccc1,Active
4,OCc1ccc(Oc2ccc(Cl)cc2Cl)c(O)c1,Active
5,O=C(Nc1nnc[nH]1)c1c(Cl)ccc(Cl)c1Cl,Active
6,Oc1ccccc1-c1nnc(S)o1,Active
7,O=C(O)c1ccc(Oc2ccccc2)c(O)c1,Active
8,O=Cc1ccc(Oc2ccc(Cl)cc2Cl)c(O)c1,Active
9,COc1cc(CCl)ccc1Oc1ccccc1,Active
10,COc1cc(C(=O)O)ccc1Oc1ccc(Cl)cc1Cl,Active

# Target: T1, Transthyretin
# Experiment: Inhibition of transthyretin amyloidosis assessed as fibril formation at 7.2 uM at pH 4.4 relative to control
# Assay type: functional
# Parameters: scale not given: the % may be the effect or the level left
# Settings: not given
# Summary of the method: (§1)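 WT TTR tetramer (7.2 µM) in pH 7 phosphate/KCl/EDTA was preincubated 1 h at 25 °C with inhibitor (7.2 or 21.6 µM; 1:1 or 1:3) in 1% DMSO. It was then diluted with pH 4.4 acetate/KCl/EDTA buffer and held stagnant 72 h at 37 °C. Turbidity was read at 340 nm as % fibril formation versus untreated (100%). Mean of five experiments.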
row,Compound,Activity [%]
1,COc1cc(CCl)ccc1Oc1ccc(Cl)cc1Cl,26
2,Oc1cc(CCl)ccc1Oc1ccc(Cl)cc1Cl,5
3,O=C(O)c1ccc(Oc2ccc(Cl)cc2Cl)c(O)c1,29
4,COc1cc(C=O)ccc1Oc1ccccc1,12
5,OCc1ccc(Oc2ccc(Cl)cc2Cl)c(O)c1,12
6,O=C(Nc1nnc[nH]1)c1c(Cl)ccc(Cl)c1Cl,11
7,Oc1ccccc1-c1nnc(S)o1,21
8,O=C(O)c1ccc(Oc2ccccc2)c(O)c1,32
9,O=Cc1ccc(Oc2ccc(Cl)cc2Cl)c(O)c1,0
10,COc1cc(CCl)ccc1Oc1ccccc1,25
11,Oc1cc(Cl)ccc1Oc1ccc(Cl)cc1Cl,75
12,N[C@H](Cc1cc(I)c(Oc2cc(I)c(O)c(I)c2)c(I)c1)C(=O)O,48
13,COc1cc(C(=O)O)ccc1Oc1ccc(Cl)cc1Cl,10

# Target: T1, Transthyretin
# Experiment: Inhibition of transthyretin fibril formation at pH 4.4
# Assay type: functional
# Settings: not given
row,Compound,IC50 [µM]
1,O=C(O)c1ccc(Oc2ccccc2)c(O)c1,3.18
2,COc1cc(C(=O)O)ccc1Oc1ccccc1,41

# Target: T1, Transthyretin
# Experiment: Inhibition of transthyretin amyloidosis assessed as fibril formation pH 4.4 at 100 uM
# Assay type: functional
# Settings: not given
# Summary of the method: (§2)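 Library screen of acid-mediated TTR fibril formation at pH 4.4 with inhibitor at 100 µM. TTR was at 7.2 µM.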
row,Compound,percent fibril formation relative to control [%]
1,O=C(Nc1nnc[nH]1)c1c(Cl)ccc(Cl)c1Cl,11.5
2,Oc1ccccc1-c1nnc(S)o1,13.8
3,O=C1/C(=C\c2ccco2)SC(=S)N1c1cccc(F)c1,340
4,O=c1c2sccc2n(Cc2ccc(F)cc2Cl)c(=O)n1-c1cc(F)ccc1F,117
5,Nc1cc(O)nc(SCC(=O)N2CCOCC2)n1,112
6,O=C(O)C1CSC(c2ccc(Cl)c(Cl)c2)N1 (stereo unspecified),102
7,CC(C)C(=O)NC(c1ccccc1)c1ccc2cccnc2c1O (stereo unspecified),4.6
8,O=C(c1cc(-c2ccc(Cl)s2)nc2ccccc12)N1CCOCC1,156
9,Clc1ccc2nc(-c3ccc(Cl)s3)c(NC3CCCCC3)n2c1,138
10,CCCCN(CC)Cc1c(C)nc2ccc(Cl)cc2c1O,79.7
11,CSC1=NSC2=NC(=O)/C(=C\c3ccc(O)cc3)C(=N)N12,72.7
12,Oc1ccc(-c2n[nH]c(=S)o2)cc1,19.2
13,O=C1NC(=S)S/C1=C\c1ccc(-c2cc(Cl)ccc2Cl)o1,286
14,Fc1ccccc1NC(=S)N(CCCN1CCOCC1)Cc1cccnc1,99.3
15,Oc1ccc(Nc2nc(-c3ccc(Cl)cc3)nc3ccccc23)cc1,96
16,O=C1/C(=C\c2cccc(O)c2)SC(=S)N1c1ccc(F)cc1,309

# Target: T1, Transthyretin
# Experiment: Inhibition of transthyretin fibril formation at pH 4.4 at 50 uM
# Assay type: functional
# Parameters: scale not given: the % may be the effect or the level left
# Settings: not given
row,Compound,Activity [%]
1,O=C(O)c1ccc(Oc2ccc([N+](=O)[O-])cc2[N+](=O)[O-])c(O)c1,75
2,COc1cc(CCl)ccc1Oc1ccc(Cl)cc1Cl,0
3,Oc1cc(CCl)ccc1Oc1ccc(Cl)cc1Cl,0
4,O=Cc1ccc(Oc2ccc([N+](=O)[O-])cc2[N+](=O)[O-])c(O)c1,40.5
5,COc1cc(COC(C)=O)ccc1Oc1ccc([N+](=O)[O-])cc1[N+](=O)[O-],69
6,O=C(O)c1ccc(Oc2ccc(Cl)cc2Cl)c(O)c1,0
7,O=Cc1ccc(Oc2ccccc2)c(O)c1,112
8,COc1cc(C=O)ccc1Oc1ccccc1,0
9,OCc1ccc(Oc2ccc(Cl)cc2Cl)c(O)c1,11.5
10,COc1cc(C(=O)O)ccc1Oc1ccc([N+](=O)[O-])cc1[N+](=O)[O-],48
11,COc1cc(CO)ccc1Oc1ccccc1,61.2
12,O=C(O)c1ccc(Oc2ccccc2)c(O)c1,5
13,COc1cc(C=O)ccc1Oc1ccc([N+](=O)[O-])cc1[N+](=O)[O-],66
14,O=Cc1ccc(Oc2ccc(Cl)cc2Cl)c(O)c1,0
15,COc1cc(CO)ccc1Oc1ccc([N+](=O)[O-])cc1[N+](=O)[O-],28
16,COc1cc(CCl)ccc1Oc1ccccc1,0
17,Oc1cc(Cl)ccc1Oc1ccc(Cl)cc1Cl,41
18,COc1cc(CCl)ccc1Oc1ccc([N+](=O)[O-])cc1[N+](=O)[O-],79
19,COc1cc(CO)ccc1Oc1ccc([N+](=O)[O-])cc1,89.5
20,COc1cc(C(=O)O)ccc1Oc1ccc(Cl)cc1Cl,0
21,COc1cc(C(=O)O)ccc1Oc1ccccc1,40

# Test system: not listed separately
# Experiment: Cytotoxicity against TTR-induced […] cells assessed as viability at 50 uM after 72 hrs
# Assay type: functional
# Settings: Mus musculus, N2a, read-out: Activity
row,Compound,viability at 50 µM [%]
1,COc1cc(CCl)ccc1Oc1ccc(Cl)cc1Cl,86
2,Oc1cc(CCl)ccc1Oc1ccc(Cl)cc1Cl,86
3,O=C(O)c1ccc(Oc2ccc(Cl)cc2Cl)c(O)c1,86
4,COc1cc(C=O)ccc1Oc1ccccc1,86
5,OCc1ccc(Oc2ccc(Cl)cc2Cl)c(O)c1,86
6,O=C(Nc1nnc[nH]1)c1c(Cl)ccc(Cl)c1Cl,86
7,Oc1ccccc1-c1nnc(S)o1,86
8,O=C(O)c1ccc(Oc2ccccc2)c(O)c1,86
9,O=Cc1ccc(Oc2ccc(Cl)cc2Cl)c(O)c1,86
10,COc1cc(CCl)ccc1Oc1ccccc1,86
11,COc1cc(C(=O)O)ccc1Oc1ccc(Cl)cc1Cl,86

# Test system: Neuro2a
# Experiment: Cytotoxicity against […] cells at 50 uM
# Assay type: functional, cell-based
# Settings: Mus musculus
row,Compound,Activity
1,COc1cc(CCl)ccc1Oc1ccc(Cl)cc1Cl,Not toxic
2,Oc1cc(CCl)ccc1Oc1ccc(Cl)cc1Cl,Not toxic
3,O=C(O)c1ccc(Oc2ccc(Cl)cc2Cl)c(O)c1,Not toxic
4,COc1cc(C=O)ccc1Oc1ccccc1,Not toxic
5,OCc1ccc(Oc2ccc(Cl)cc2Cl)c(O)c1,Not toxic
6,O=C(Nc1nnc[nH]1)c1c(Cl)ccc(Cl)c1Cl,Not toxic
7,Oc1ccccc1-c1nnc(S)o1,Not toxic
8,O=C(O)c1ccc(Oc2ccccc2)c(O)c1,Not toxic
9,O=Cc1ccc(Oc2ccc(Cl)cc2Cl)c(O)c1,Not toxic
10,COc1cc(CCl)ccc1Oc1ccccc1,Not toxic
11,COc1cc(C(=O)O)ccc1Oc1ccc(Cl)cc1Cl,Not toxic

# Target: T1, Transthyretin
# Experiment: Inhibition of transthyretin amyloidosis assessed as fibril formation at 21.6 uM at pH 4.4 relative to control
# Assay type: functional
# Parameters: scale not given: the % may be the effect or the level left
# Settings: not given
# Summary of the method: as §1
row,Compound,Activity [%]
1,COc1cc(CCl)ccc1Oc1ccc(Cl)cc1Cl,0
2,Oc1cc(CCl)ccc1Oc1ccc(Cl)cc1Cl,0
3,O=C(O)c1ccc(Oc2ccc(Cl)cc2Cl)c(O)c1,13.3
4,COc1cc(C=O)ccc1Oc1ccccc1,0
5,OCc1ccc(Oc2ccc(Cl)cc2Cl)c(O)c1,2.6
6,O=C(Nc1nnc[nH]1)c1c(Cl)ccc(Cl)c1Cl,3.6
7,Oc1ccccc1-c1nnc(S)o1,0
8,O=C(O)c1ccc(Oc2ccccc2)c(O)c1,5
9,O=Cc1ccc(Oc2ccc(Cl)cc2Cl)c(O)c1,0
10,COc1cc(CCl)ccc1Oc1ccccc1,0
11,Oc1cc(Cl)ccc1Oc1ccc(Cl)cc1Cl,66
12,N[C@H](Cc1cc(I)c(Oc2cc(I)c(O)c(I)c2)c(I)c1)C(=O)O,7
13,COc1cc(C(=O)O)ccc1Oc1ccc(Cl)cc1Cl,0

# Target: T1, Transthyretin
# Experiment: Stabilization of urea-induced transthyretin dissociation at 5.4 uM at pH 7.2 after 1 hr relative to control
# Settings: not given
row,Compound,Activity [%]
1,O=C(O)c1ccc(Oc2ccc(Cl)cc2Cl)c(O)c1,21
2,Oc1cc(Cl)ccc1Oc1ccc(Cl)cc1Cl,47
3,N[C@H](Cc1cc(I)c(Oc2cc(I)c(O)c(I)c2)c(I)c1)C(=O)O,27

# Target: T1, Transthyretin
# Experiment: Binding affinity to transthyretin at pH 4.4
# Settings: not given
# Summary of the method: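 Kd at pH 4.4 measured by fluorescence titration of TTR. Data were fitted to the Adair equation for two binding sites, giving Kd1 and Kd2. Experiments were run in triplicate.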
row,Compound,Kd
1,COc1cc(CCl)ccc1Oc1ccccc1,Active

# Same assay, conditions: read-out: Kd
row,Compound,Kd [µM]
1,O=C(O)c1ccc(Oc2ccccc2)c(O)c1,0.027

# Target: T1, Transthyretin
# Experiment: Inhibition of transthyretin fibril formation at pH 4.4 at 100 uM
# Assay type: functional
# Settings: not given
# Summary of the method: as §2
row,Compound,inhibition [%]
1,O=C(Nc1nnc[nH]1)c1c(Cl)ccc(Cl)c1Cl,88.5
2,Oc1ccccc1-c1nnc(S)o1,86.2
3,O=C1/C(=C\c2ccco2)SC(=S)N1c1cccc(F)c1,0
4,O=c1c2sccc2n(Cc2ccc(F)cc2Cl)c(=O)n1-c1cc(F)ccc1F,0
5,Nc1cc(O)nc(SCC(=O)N2CCOCC2)n1,0
6,O=C(O)C1CSC(c2ccc(Cl)c(Cl)c2)N1 (stereo unspecified),0
7,CC(C)C(=O)NC(c1ccccc1)c1ccc2cccnc2c1O (stereo unspecified),95.4
8,O=C(c1cc(-c2ccc(Cl)s2)nc2ccccc12)N1CCOCC1,0
9,Clc1ccc2nc(-c3ccc(Cl)s3)c(NC3CCCCC3)n2c1,0
10,CCCCN(CC)Cc1c(C)nc2ccc(Cl)cc2c1O,20.3
11,CSC1=NSC2=NC(=O)/C(=C\c3ccc(O)cc3)C(=N)N12,27.3
12,Oc1ccc(-c2n[nH]c(=S)o2)cc1,80.8
13,O=C1NC(=S)S/C1=C\c1ccc(-c2cc(Cl)ccc2Cl)o1,0
14,Fc1ccccc1NC(=S)N(CCCN1CCOCC1)Cc1cccnc1,0.7
15,Oc1ccc(Nc2nc(-c3ccc(Cl)cc3)nc3ccccc23)cc1,4.06
16,O=C1/C(=C\c2cccc(O)c2)SC(=S)N1c1ccc(F)cc1,0

# Target: T1, Transthyretin
# Experiment: Stabilization of urea-induced transthyretin dissociation at 5.4 uM at pH 7.2 after […] relative to control
# Settings: not given
row,Compound,Activity [%]
1,COc1cc(CCl)ccc1Oc1ccc(Cl)cc1Cl,< 5
2,Oc1cc(CCl)ccc1Oc1ccc(Cl)cc1Cl,< 5
3,COc1cc(C=O)ccc1Oc1ccccc1,< 5
4,OCc1ccc(Oc2ccc(Cl)cc2Cl)c(O)c1,< 5
5,O=C(Nc1nnc[nH]1)c1c(Cl)ccc(Cl)c1Cl,< 5
6,Oc1ccccc1-c1nnc(S)o1,< 5
7,O=C(O)c1ccc(Oc2ccccc2)c(O)c1,< 5
8,O=Cc1ccc(Oc2ccc(Cl)cc2Cl)c(O)c1,< 5
9,COc1cc(CCl)ccc1Oc1ccccc1,< 5
10,COc1cc(C(=O)O)ccc1Oc1ccc(Cl)cc1Cl,< 5

# Target: T1, Transthyretin
# Experiment: Inhibition of transthyretin fibril formation assessed as turbidity at 21.6 uM at pH 4.4 after 3 hrs
# Assay type: functional
# Settings: not given
# Summary of the method: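 Kinetics run with 7.2 µM TTR plus 21.6 µM inhibitor at pH 4.4, 37 °C. Turbidity at 340 nm was followed for 3 h. Initial fibrillization rate came from the linear slope of A340 versus time. Three experiments in triplicate.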
row,Compound,inhibition [%]
1,COc1cc(CCl)ccc1Oc1ccc(Cl)cc1Cl,> 80
2,Oc1cc(CCl)ccc1Oc1ccc(Cl)cc1Cl,> 80
3,O=C(O)c1ccc(Oc2ccc(Cl)cc2Cl)c(O)c1,> 80
4,COc1cc(C=O)ccc1Oc1ccccc1,> 80
5,OCc1ccc(Oc2ccc(Cl)cc2Cl)c(O)c1,> 80
6,O=C(Nc1nnc[nH]1)c1c(Cl)ccc(Cl)c1Cl,> 80
7,Oc1ccccc1-c1nnc(S)o1,> 80
8,O=C(O)c1ccc(Oc2ccccc2)c(O)c1,> 80
9,O=Cc1ccc(Oc2ccc(Cl)cc2Cl)c(O)c1,> 80
10,COc1cc(CCl)ccc1Oc1ccccc1,> 80
11,Oc1cc(Cl)ccc1Oc1ccc(Cl)cc1Cl,62
12,N[C@H](Cc1cc(I)c(Oc2cc(I)c(O)c(I)c2)c(I)c1)C(=O)O,75
13,COc1cc(C(=O)O)ccc1Oc1ccc(Cl)cc1Cl,> 80
